Measurements as given in article PMC12418302 (Journal of Natural Products, 2025).

Columns and labels:
zebrafish = conditions: in vivo; cited from earlier work
α-chymotrypsin = α-chymotrypsin (Bos taurus, UniProt P00766); test: Chymotrypsin inhibition assay; type: biochemical
Summary of the method: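 α-Chymotrypsin, added as a 10 U/mL solution in kit assay buffer, was preincubated with test compound from a DMSO dilution series (10 μM to 1 nM) for 15 min at room temperature. A reference micropeptin served as positive control. A working reagent of 1% substrate in assay buffer was added, and fluorescence (ex/em 485/530 nm) was read every 30 s for 30 min. IC50 was calculated from the data.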

[1] = target: T1, human neutrophil elastase (Homo sapiens, UniProt P08246); test: Neutrophil elastase inhibition assay; type: biochemical; conditions: dilution series 10 μM to 1 nM; general statement covering both protease assays
T1 sequence (P08246 30-267): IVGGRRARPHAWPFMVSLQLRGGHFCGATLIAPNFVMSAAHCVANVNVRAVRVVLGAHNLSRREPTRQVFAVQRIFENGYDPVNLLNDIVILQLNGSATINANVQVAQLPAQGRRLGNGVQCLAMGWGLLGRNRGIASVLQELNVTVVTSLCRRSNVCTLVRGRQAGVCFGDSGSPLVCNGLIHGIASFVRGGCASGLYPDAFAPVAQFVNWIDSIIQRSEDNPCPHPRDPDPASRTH

chymotrypsin = conditions: read-out: IC50, chymotrypsin inhibition; literature value; cited from earlier work

CCCCCC(=O)N[C@@H](CC(=O)O)C(=O)N[C@H]1C(=O)N[C@@H](CCCN=C(N)N)C(=O)NC2CCC(O)N(C2=O)[C@@H]([C@H](C)CC)C(=O)N(C)[C@@H](Cc2ccc(O)cc2)C(=O)N[C@@H]([C@@H](C)CC)C(=O)O[C@@H]1C (some centres unmarked) [micropeptin K139]
share of the overall mortality attributed to the compound (zebrafish): 52%

Micropeptin 982 (L-Ser) [Compound 2]
chymotrypsin inhibitory activity (in words) (α-chymotrypsin; dilution series 10 μM to 1 nM): no inhibition was observed
inhibitory activity (in words), neutrophil elastase [1]: lacked any inhibitory activity

Micropeptin 996 (D-Gln) [Compound 4]
chymotrypsin inhibition (in words) (α-chymotrypsin; up to a concentration of 10 μM): not active

Microviridin 1777
IC50 (chymotrypsin): 100 nM
